Assay outcomes deposited in PubChem BioAssay by several laboratories.
DNMT1 inh: inhibitors of human DNMT1; P26358; DNMT1 molecular beacon, Hinp1I cleavage, fluorescence; inhibition (reported as % activation of signal), % at 10 µM; 360,000 compounds, 0.83% hits; AID 588458; in the data active = inhibition above about 50%
MBD2 DNA inh: blocks human MBD2 binding to methylated DNA | Q9UBB5 | TR-FRET, MBD2 binding to methylated oligonucleotide | inhibition, % at 4.4 µM | 370,000 compounds, 0.31% hits | AID 686964; in the data active = inhibition above about 13%
UHRF1 MBD2 ctr: human UHRF1 methylated DNA binding inhibitors. Q96T88. UHRF1 binding to methylated oligo, TR-FRET. inhibition, % at 4.4 µM. AID 687016. 370,000 compounds, 0.75% hits; in the data active = inhibition above about 21%;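 also: UHRF1 SRA domain binding a hemimethylated CpG hairpin DNA probe; 0% = median of test compound wells and 100% = reference inhibitor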
HCV NS3 hel inh: inhibitors of Hepatitis C virus NS3 helicase; NS3 helicase DNA unwinding, Cy5 molecular beacon fluorescence; inhibition, % at 10.9 µM; 290,000 compounds, 0.56% hits; AID 1800;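 active = inhibition above the mean of all tested compounds plus 3 SD, set per campaign, cut at about 35% in these data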;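 also: 0% = DMSO wells and 100% = thioflavine S control wells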
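System: NS3 helicase fragment of HCV / Schedule: 1 h at 25 °C / Control set: DMSO alone as 0% and 110 µM thioflavine S as 100% / Reagent: Cy5/quencher beacon DNA duplex and ATP to start / Technique: Cy5 fluorescence / Replication: singlicate / Evaluation: % inhibition of end-to-start signal ratio versus controls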
SUMO1 PPI mod: modulators of human SUMO1-mediated protein-protein interactions; P63165; SUMO1 binding to a labelled peptide, TR-FRET, 1 h; inhibition, % at 20 µM; 360,000 compounds, 0.33% hits; in the data active = inhibition above about 37%
DSG3 Ab inh: human desmoglein-3 autoantibody binding inhibition | P32926 | DSG3-coupled beads, scFv-anti-DSG3-GFP binding, flow cytometry; hits give low values | 310,000 compounds, 0.48% hits | binding (percent of control), % at 10 µM;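 active = binding more than 3 SD below its plate's average and above zero; inconclusive = below that plate limit but binding exactly zero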;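 also: hits lower antibody fragment binding to DSG3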
Target sequence (P32926 whole entry, looked up, the tested form may be a part): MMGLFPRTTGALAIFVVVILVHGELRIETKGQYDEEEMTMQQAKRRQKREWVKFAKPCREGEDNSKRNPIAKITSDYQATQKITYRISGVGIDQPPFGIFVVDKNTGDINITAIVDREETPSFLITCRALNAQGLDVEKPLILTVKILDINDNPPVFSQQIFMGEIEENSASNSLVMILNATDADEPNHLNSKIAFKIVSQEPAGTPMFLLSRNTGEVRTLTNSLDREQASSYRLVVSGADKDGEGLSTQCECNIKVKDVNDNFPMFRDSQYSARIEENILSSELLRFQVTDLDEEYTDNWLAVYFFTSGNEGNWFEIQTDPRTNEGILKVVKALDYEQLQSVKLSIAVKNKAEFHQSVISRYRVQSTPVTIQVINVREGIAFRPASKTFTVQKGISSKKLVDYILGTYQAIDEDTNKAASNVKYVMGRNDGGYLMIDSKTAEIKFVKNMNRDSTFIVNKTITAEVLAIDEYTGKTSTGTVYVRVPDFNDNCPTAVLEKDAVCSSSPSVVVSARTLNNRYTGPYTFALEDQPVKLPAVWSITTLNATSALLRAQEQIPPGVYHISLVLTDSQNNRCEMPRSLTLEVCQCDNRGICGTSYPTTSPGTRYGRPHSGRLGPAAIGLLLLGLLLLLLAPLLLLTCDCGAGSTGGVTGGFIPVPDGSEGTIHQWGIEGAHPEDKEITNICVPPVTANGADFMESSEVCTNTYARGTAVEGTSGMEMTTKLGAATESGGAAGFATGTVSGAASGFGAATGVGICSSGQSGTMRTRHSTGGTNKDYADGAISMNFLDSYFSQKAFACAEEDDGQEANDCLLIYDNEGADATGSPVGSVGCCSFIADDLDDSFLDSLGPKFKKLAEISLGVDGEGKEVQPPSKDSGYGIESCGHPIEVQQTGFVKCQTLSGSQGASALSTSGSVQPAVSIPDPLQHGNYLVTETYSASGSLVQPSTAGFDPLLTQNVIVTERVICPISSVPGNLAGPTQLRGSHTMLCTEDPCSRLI
Numbers without * were called inactive; u = inconclusive; x = no result shown; + = active, no number. Most compounds without a hit are left out; they make up all but 2.5% or so of the library.

SMILES | DNMT1 inh | MBD2 DNA inh | UHRF1 MBD2 ctr | HCV NS3 hel inh | SUMO1 PPI mod | DSG3 Ab inh
Cn1c(N)c(C(=O)COC(=O)COc2ccc(Br)cc2)c(=O)n(C)c1=O | 1 | -6 | -3 | x | 40* | 101
N#Cc1c(N2C(=O)Nc3ccccc3N2O)sc2c1CCCC2 | 2 | 4 | 0 | 9 | 2 | 109
COc1ccc(-c2c(C(C)=O)c(C)nc3sc4c(c23)NC(c2ccccc2)NC4=O)cc1 (stereo not given) | 6 | -5 | -1 | 0 | 40* | 94
CCOc1ccccc1C1NC(=O)NC(C)=C1C(=O)OC1CCCCC1 (stereo not given) | 3 | 1 | 81* | -8 | 0 | x
C#CCOCCOCCOCCNc1nc(N2CCN(C(=O)CCCCCCCCCCNC(=O)[C@H](CO)n3cc(CCCSC)nn3)CC2)nc(N2CCN(C(=O)CCCCCCCCCCNC(=O)[C@H](CCCCN)n3cc(CCO)nn3)CC2)n1 | -40 | -6 | 25* | x | -141 | 124
S=c1[nH]nc(-c2cc(-c3ccccc3)n[nH]2)n1/N=C/c1ccc(Br)s1 | 28 | 4 | -2 | 19 | 61* | x
NS(=O)(=O)c1ccc(NC(=S)N2CCN(Cc3ccc(Cl)c(Cl)c3)CC2)cc1 | -6 | 4 | -3 | -7 | 2 | x
CCCc1nnc(NC(=O)CCC(=O)NC2CCCC2)s1 | 0 | 4 | 23* | 8 | 6 | 102
COC(=O)c1cn(C(=O)c2ccc(C)c(C)c2)c2ccccc12 | 3 | -3 | 0 | 0 | 0 | 101
Oc1ccc(/C=N\Nc2cc(N3CCOCC3)nc(N3CCOCC3)n2)c(O)c1 | -15 | -9 | -3 | -2 | 6 | 114
CN1C(=O)C(O)(CC(=O)c2ccccn2)c2cc(Br)ccc21 (stereo not given) | -6 | 9 | 7 | -7 | -6 | 120
O=S(=O)(NCC1CCCO1)c1ccccc1F (stereo not given) | -4 | 6 | -1 | 5 | 4 | 99
CCOC(=O)C1=C(COC(=O)c2ccccc2OC)NC(=O)NC1C (stereo not given) | 2 | -2 | -1 | x | 1 | 107
O=C1C(=Cc2cn(-c3ccccc3)nc2-c2ccc(OCc3ccccc3F)cc2)SC(=S)N1CCS(=O)(=O)O | 37 | 3 | 58* | x | 88* | x
Cc1cc(Cl)ccc1N(CC(=O)NCc1ccc2c(c1)OCO2)S(C)(=O)=O | 0 | -4 | 7 | -3 | 1 | x
Cc1ccc(NC(=O)CSC2=Nc3ccccc3C3CC=NN23)c(C)c1 (stereo not given) | 17 | 4 | -2 | -3 | -9 | 102
CCOc1ccc2c(c1)C(NC(C)=O)C(=O)N2CCN1CCOCC1 (stereo not given) | -1 | -7 | 1 | -6 | 11 | 81*
CC1(C)CC[C@]2(C(=O)n3ccnc3)CC[C@]3(C)[C@H](C(=O)C=C4[C@@]5(C)C=C(C#N)C(=O)C(C)(C)[C@@H]5CC[C@]43C)[C@@H]2C1 | 60* | 0 | -1 | x | 44* | x
